# From ChEMBL document CHEMBL1649483, “Molecular analysis of the gyrA and gyrB quinolone resistance-determining regions of fluoroquinolone-resistant Clostridium difficile mutants selected in vitro” (2009)
# How the values were obtained:
# Assay type in all cases: functional
# Clostridioides difficile [1] = test: Antimicrobial activity against Clostridium difficile 630a selected after 2 ug/ml of moxifloxacin by Etest method
# Summary of the method: (§1)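 Stable in vitro-selected mutant tested for gatifloxacin susceptibility by Etest, per the manufacturer's instructions, with an 8 μg/ml breakpoint. For selection, the parent was grown in antibiotic-free brain heart infusion (BHI) for 24 h at 35°C under anaerobic conditions. […] Later steps used double the MIC. Stability was confirmed by three subcultures.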
# Clostridioides difficile [2] = test: Antimicrobial activity against Clostridium difficile C253B selected after 4 ug/ml of levofloxacin by Etest method
# Clostridioides difficile [3] = test: Antimicrobial activity against Clostridium difficile CD5h harboring GyrA Ala92Glu and GyrB Ser416Ala mutant genes selected after 8 ug/ml of moxifloxacin by Etest method
# Clostridioides difficile [4] = test: Antimicrobial activity against Clostridium difficile BI2d harboring GyrB Arg447Lys and Asp426Asn mutant gene selected after 32 ug/ml of moxifloxacin by Etest method; summary of the method: as §1
# Clostridioides difficile [5] = test: Antimicrobial activity against Clostridium difficile C253D selected after 8 ug/ml of levofloxacin by Etest method
# Clostridioides difficile [6] = test: Antimicrobial activity against Clostridium difficile CD5E harboring GyrB Ser416Ala mutant gene selected after 8 ug/ml of levofloxacin by Etest method
# Clostridioides difficile [7] = test: Antimicrobial activity against Clostridium difficile 630D harboring GyrA Ala118Val mutant gene selected after 8 ug/ml of levofloxacin by Etest method; summary of the method: as §1
# Clostridioides difficile [8] = test: Antimicrobial activity against Clostridium difficile A422e selected after 4 ug/ml of moxifloxacin by Etest method; summary of the method: as §1
# Clostridioides difficile [9] = test: Antimicrobial activity against Clostridium difficile 630h harboring GyrB […] mutant gene selected after 8 ug/ml of moxifloxacin by Etest method; summary of the method: as §1
# Clostridioides difficile [10] = test: Antimicrobial activity against Clostridium difficile CD5e harboring GyrB Ser416Ala mutant gene selected after 4 ug/ml of moxifloxacin by Etest method
# Clostridioides difficile [11] = test: Antimicrobial activity against Clostridium difficile CD5D harboring GyrB Ser416Ala mutant gene selected after 8 ug/ml of levofloxacin by Etest method
# Clostridioides difficile [12] = test: Antimicrobial activity against Clostridium difficile 630F harboring GyrA Ala118Val mutant gene selected after 8 ug/ml of levofloxacin by Etest method; summary of the method: as §1
# Clostridioides difficile [13] = test: Antimicrobial activity against Clostridium difficile CD5A harboring GyrB Ser416Ala mutant gene selected after 4 ug/ml of levofloxacin by Etest method
# Clostridioides difficile [14] = test: Antimicrobial activity against Clostridium difficile BI2b harboring GyrB Arg447Lys mutant gene selected after 2 ug/ml of moxifloxacin by Etest method; summary of the method: as §1
# Clostridioides difficile [15] = test: Antimicrobial activity against Clostridium difficile C253i harboring GyrA Ala118Ser mutant gene selected after 8 ug/ml of moxifloxacin by Etest method
# Clostridioides difficile [16] = test: Antimicrobial activity against Clostridium difficile C253 expressing tcdA and tcdB gene by Etest method
# Summary of the method: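 Parent clinical or nontoxigenic isolate tested for gatifloxacin susceptibility by Etest, run per the manufacturer's instructions; a fluoroquinolone breakpoint of 8 μg/ml was applied.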
# Clostridioides difficile [17] = test: Antimicrobial activity against Clostridium difficile BI2e harboring GyrB Arg447Lys and Asp426Asn mutant gene selected after 32 ug/ml of moxifloxacin by Etest method; summary of the method: as §1
# Clostridioides difficile [18] = test: Antimicrobial activity against Clostridium difficile 630E harboring GyrA Ala118Val mutant gene selected after 8 ug/ml of levofloxacin by Etest method; summary of the method: as §1
# Clostridioides difficile [19] = test: Antimicrobial activity against Clostridium difficile A422I harboring GyrA Thr82Ile and GyrB Leu451Phe mutant genes selected after 8 ug/ml of levofloxacin by agar dilution method
# Clostridioides difficile [20] = test: Antimicrobial activity against Clostridium difficile 630 expressing tcdA and tcdB gene by agar dilution method
# Clostridioides difficile [21] = test: Antimicrobial activity against Clostridium difficile BI2C selected after 4 ug/ml of levofloxacin by agar dilution method
# Clostridioides difficile [22] = test: Antimicrobial activity against Clostridium difficile C253b selected after 2 ug/ml of moxifloxacin by agar dilution method
# Clostridioides difficile [23] = test: Antimicrobial activity against Clostridium difficile C253a selected after 2 ug/ml of moxifloxacin by agar dilution method
# Clostridioides difficile [24] = test: Antimicrobial activity against Clostridium difficile BI2d harboring GyrB Arg447Lys and Asp426Asn mutant gene selected after 32 ug/ml of moxifloxacin by agar dilution method
# Clostridioides difficile [25] = test: Antimicrobial activity against Clostridium difficile CD5c harboring GyrB Ser416Ala mutant gene selected after 2 ug/ml of moxifloxacin by agar dilution method
# Clostridioides difficile [26] = test: Antimicrobial activity against Clostridium difficile CD5 2-g harboring GyrA Ala118Ser, Thr82Ala and GyrB Ser416Ala mutant genes selected after 8 ug/ml of moxifloxacin by agar dilution method
# Clostridioides difficile [27] = test: Antimicrobial activity against Clostridium difficile C253E selected after 8 ug/ml of levofloxacin by agar dilution method
# Clostridioides difficile [28] = test: Antimicrobial activity against Clostridium difficile CD5D harboring GyrB Ser416Ala mutant gene selected after 8 ug/ml of levofloxacin by agar dilution method
# Clostridioides difficile [29] = test: Antimicrobial activity against Clostridium difficile CD5B harboring GyrB Ser416Ala mutant gene selected after 4 ug/ml of levofloxacin by agar dilution method
# Clostridioides difficile [30] = test: Antimicrobial activity against Clostridium difficile C253 expressing tcdA and tcdB gene by agar dilution method
# Clostridioides difficile [31] = test: Antimicrobial activity against Clostridium difficile A422f selected after 4 ug/ml of moxifloxacin by agar dilution method
# Clostridioides difficile [32] = test: Antimicrobial activity against Clostridium difficile A422i harboring GyrA Asp81Asn mutant gene selected after 8 ug/ml of moxifloxacin by agar dilution method
# Clostridioides difficile [33] = test: Antimicrobial activity against Clostridium difficile CD5a harboring GyrB Ser416Ala mutant gene selected after 2 ug/ml of moxifloxacin by agar dilution method
# Clostridioides difficile [34] = test: Antimicrobial activity against Clostridium difficile 630a selected after 2 ug/ml of moxifloxacin by agar dilution method
# Clostridioides difficile [35] = test: Antimicrobial activity against Clostridium difficile 630E harboring GyrA Ala118Val mutant gene selected after 8 ug/ml of levofloxacin by agar dilution method
# Clostridioides difficile [36] = test: Antimicrobial activity against Clostridium difficile C253d selected after 4 ug/ml of moxifloxacin by agar dilution method
# Clostridioides difficile [37] = test: Antimicrobial activity against Clostridium difficile CD5 1-g harboring GyrA Ala92Glu and GyrB Ser416Ala mutant genes selected after 8 ug/ml of moxifloxacin by agar dilution method
# Clostridioides difficile [38] = test: Antimicrobial activity against Clostridium difficile CD25 expressing tcdA, tcdB gene and GyrB Ser416Ala mutant by agar dilution method
# Clostridioides difficile [39] = test: Antimicrobial activity against Clostridium difficile A422G harboring GyrA Thr82Ile and GyrB Leu451Phe mutant genes selected after 8 ug/ml of levofloxacin by agar dilution method
# Clostridioides difficile [40] = test: Antimicrobial activity against Clostridium difficile 630D harboring GyrA Ala118Val mutant gene selected after 8 ug/ml of levofloxacin by agar dilution method
# Clostridioides difficile [41] = test: Antimicrobial activity against Clostridium difficile BI2 by agar dilution method
structure (smiles),measurement,setting,value
COc1c(N2CCNC(C)C2)c(F)cc2c(=O)c(C(=O)O)cn(C3CC3)c12 (stereo unspecified) [GATIFLOXACIN],MIC,Clostridioides difficile [1],0.75 µg/mL
same,MIC,Clostridioides difficile [2],0.5 µg/mL
same,MIC,Clostridioides difficile [3],3 µg/mL
same,MIC,Clostridioides difficile [4],6 µg/mL
same,MIC,Clostridioides difficile [5],1 µg/mL
same,MIC,Clostridioides difficile [6],2 µg/mL
same,MIC,Clostridioides difficile [7],3 µg/mL
same,MIC,Clostridioides difficile [8],1.5 µg/mL
same,MIC,Clostridioides difficile [9],≥ 32 µg/mL
same,MIC,Clostridioides difficile [10],0.75 µg/mL
same,MIC,Clostridioides difficile [11],2 µg/mL
same,MIC,Clostridioides difficile [12],3 µg/mL
same,MIC,Clostridioides difficile [13],0.5 µg/mL
same,MIC,Clostridioides difficile [14],1.5 µg/mL
same,MIC,Clostridioides difficile [15],8 µg/mL
same,MIC,Clostridioides difficile [16],0.5 µg/mL
same,MIC,Clostridioides difficile [17],6 µg/mL
same,MIC,Clostridioides difficile [18],3 µg/mL
C[C@H]1COc2c(N3CCN(C)CC3)c(F)cc3c(=O)c(C(=O)O)cn1c23.C[C@H]1COc2c(N3CCN(C)CC3)c(F)cc3c(=O)c(C(=O)O)cn1c23.O [LEVOFLOXACIN],MIC,Clostridioides difficile [19],64 µg/mL
same,MIC,Clostridioides difficile [20],2 µg/mL
same,MIC,Clostridioides difficile [21],1 µg/mL
same,MIC,Clostridioides difficile [22],4 µg/mL
same,MIC,Clostridioides difficile [23],4 µg/mL
same,MIC,Clostridioides difficile [24],64 µg/mL
same,MIC,Clostridioides difficile [25],2 µg/mL
same,MIC,Clostridioides difficile [26],64 µg/mL
same,MIC,Clostridioides difficile [27],2 µg/mL
same,MIC,Clostridioides difficile [28],2 µg/mL
same,MIC,Clostridioides difficile [29],1 µg/mL
same,MIC,Clostridioides difficile [30],2 µg/mL
same,MIC,Clostridioides difficile [31],4 µg/mL
same,MIC,Clostridioides difficile [32],64 µg/mL
same,MIC,Clostridioides difficile [33],2 µg/mL
same,MIC,Clostridioides difficile [34],4 µg/mL
same,MIC,Clostridioides difficile [35],8 µg/mL
same,MIC,Clostridioides difficile [36],4 µg/mL
same,MIC,Clostridioides difficile [37],16 µg/mL
same,MIC,Clostridioides difficile [38],2 µg/mL
same,MIC,Clostridioides difficile [39],64 µg/mL
same,MIC,Clostridioides difficile [40],8 µg/mL
same,MIC,Clostridioides difficile [41],2 µg/mL
